Experimental data from ChEMBL document CHEMBL3352256 (J Med Chem, 2014).

Columns and labels:
[1] = tested on: Human T-cell leukemia virus type I; assay: Inhibition of HTLV-1 protease at 40 uM using (RE(Edans)TKVLVVQPK(Dabsyl)R) substrate by fluorescence-based assay
Outline: (§1)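 HTLV-1 PR (aspartic protease, homodimer) activity was measured in a fluorescence-based assay. Inhibitors were tested at 80, 40 and 8 μM, and the read-out was percent inhibition. A percentage efficiency index (PEI) was then calculated from the percent inhibition value and the molecular weight.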

[2] = Inhibition of HTLV-1 protease; set-up: species or system Human T-cell leukemia virus type I
[3] = tested on: Human T-cell leukemia virus type I; assay: Inhibition of HTLV-1 protease at 8 uM using (RE(Edans)TKVLVVQPK(Dabsyl)R) substrate by fluorescence-based assay; outline: as §1
[4] = tested on: Human T-cell leukemia virus type I; assay: Inhibition of HTLV-1 protease at 80 uM using (RE(Edans)TKVLVVQPK(Dabsyl)R) substrate by fluorescence-based assay; outline: as §1

Compound: CC(C)(C)NC(=O)[C@@H]1CN(Cc2cccnc2)CCN1C[C@@H](O)C[C@@H](Cc1ccccc1)C(=O)N[C@H]1c2ccccc2C[C@H]1O
- inhibition [1]: 91.2%
- Ki [2]: 3.5 µM
- inhibition [3]: 71.8%
- inhibition [4]: 95.4%

Compound: CC(C)CN(C[C@@H](O)[C@H](Cc1ccccc1)NC(=O)O[C@H]1CCOC1)S(=O)(=O)c1ccc(N)cc1
- Ki [2]: > 20 µM

Compound: CC(C)(C)NC(=O)[C@@H]1CNCCN1C[C@@H](O)C[C@@H](Cc1ccccc1)C(=O)N[C@H]1c2ccccc2C[C@H]1O
- inhibition [1]: 45.1%
- inhibition [3]: 16.8%
- inhibition [4]: 60.8%

Compound: CC(C)(C)NC(=O)[C@@H]1C[C@@H]2CCCC[C@@H]2CN1C[C@@H](O)[C@H](Cc1ccccc1)NC(=O)[C@H](CC(N)=O)NC(=O)c1ccc2ccccc2n1
- Ki [2]: > 20 µM

Compound: Cc1c(O)cccc1C(=O)N[C@@H](CSc1ccccc1)[C@H](O)CN1C[C@H]2CCCC[C@H]2C[C@H]1C(=O)NC(C)(C)C
- Ki [2]: > 20 µM
